Laboratory results from ChEMBL document CHEMBL1122525, “Synthesis and antifungal activity of (E)-N-(6,6-dimethyl-2-hepten-4-ynyl)-N-methyl-1-naphtha lenemethanamine (SF 86-327) and related allylamine derivatives with enhanced oral activity” (1984).
In brackets after ≈: the same amount, converted by molar mass.

How the values were obtained:
Cavia porcellus [1] = test: Compound was evaluated in vivo for the activity (% mycological cure) by topical treatment of guinea pig dermatophytosis caused by Trichophyton mentagrophytes (0.125% of compound); type: functional
Outline: (§1)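 Infection model: 8–10 guinea pigs per dose level, lumbar backs shorn, 10^6 cfu T. mentagrophytes in 0.1 mL Sabouraud 2% dextrose broth applied over a 3.5 cm diameter area. Starting 48 h post-inoculation, 0.4 mL compound solution in PEG 400/ethanol 75/25 (v/v) was spread on the lesion once daily for 7 days. Read-out on day 3 after the last treatment: hair cultures checked microscopically for growth at hair roots.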

Sporothrix schenckii = test: In vitro minimum inhibitory concentration (MIC) against isolates of Sporothrix schenck ii in Sabouraud's dextrose broth; type: functional
Outline: (§2)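 Tube broth dilution in Sabouraud's dextrose broth, pH 6.5. Compounds were dissolved in Me₂SO and serially diluted in medium, then incubated at 30 °C. Growth control was read at 48 h for Candida albicans and C. parapsilosis, 72 h for Aspergillus fumigatus, and 7 days for Sporothrix schenckii and the dermatophytes. MIC is the lowest concentration with no macroscopic growth.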

Trichophyton benhamiae = test: In vitro minimum inhibitory concentration (MIC) against isolates of Trichophyton mentagrophytes in Sabouraud's dextrose broth; type: functional, Arthroderma benhamiae; outline: as §2
Cavia porcellus [2] = test: Compound was evaluated in vivo for the activity (% mycological cure) by topical treatment of guinea pig dermatophytosis caused by Trichophyton mentagrophytes (0.5% of compound); type: functional; outline: as §1
Microsporum canis = test: In vitro minimum inhibitory concentration (MIC) against isolates of Microsporum canis in Sabouraud's dextrose broth; type: functional; outline: as §2
Epidermophyton floccosum = test: In vitro minimum inhibitory concentration (MIC) against isolates of Epidermophyton floccosum in Sabouraud's dextrose broth; type: functional; outline: as §2
Candida parapsilosis = test: In vitro minimum inhibitory concentration (MIC) against isolates of Candida parapsilosis in Sabouraud's dextrose broth; type: functional; conditions: Lodderomyces parapsilosis; outline: as §2
Cavia porcellus [3] = test: Compound was evaluated in vivo for the activity (% mycological cure) by oral treatment of guinea pig dermatophytosis caused by Trichophyton mentagrophytes. Dose = 150 mg/kg/day; type: functional
Outline: (§3)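 Guinea pigs, 8–10 per dose, with shorn lumbar backs were inoculated over a 3.5 cm circle with 0.1 mL Sabouraud 2% dextrose broth carrying 10^6 cfu T. mentagrophytes. Compound in miglyol 812 was given as 0.5 mL by stomach tube once daily for 9 days from the inoculation day. One day after the last dose, hairs from lesions were cultured and hair-root regions examined microscopically for fungal growth.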

Candida albicans = test: In vitro minimum inhibitory concentration (MIC) against isolates of Candida albicans in Sabouraud's dextrose broth; type: functional; outline: as §2
Aspergillus fumigatus = test: In vitro minimum inhibitory concentration (MIC) against isolates of Aspergillus fumigatus in Sabouraud's dextrose broth; type: functional; outline: as §2
Cavia porcellus [4] = test: Compound was evaluated in vivo for the activity (% mycological cure) by oral treatment of guinea pig dermatophytosis caused by Trichophyton mentagrophytes. Dose =5 mg/kg/day; type: functional; outline: as §3
Cavia porcellus [5] = test: Compound was evaluated in vivo for the activity (% mycological cure) by oral treatment of guinea pig dermatophytosis caused by Trichophyton mentagrophytes. Dose = 10 mg/kg/day; type: functional; outline: as §3
Cavia porcellus [6] = test: Compound was evaluated in vivo for the activity (% mycological cure) by oral treatment of guinea pig dermatophytosis caused by Trichophyton mentagrophytes. Dose = 5 mg/kg/day; type: functional; outline: as §3
Cavia porcellus [7] = test: Compound was evaluated in vivo for the activity (% mycological cure) by oral treatment of guinea pig dermatophytosis caused by Trichophyton mentagrophytes. Dose = 37.5 mg/kg/day; type: functional; outline: as §3
Cavia porcellus [8] = test: Compound was evaluated in vivo for the activity (% mycological cure) by oral treatment of guinea pig dermatophytosis caused by Trichophyton mentagrophytes. Dose = 75 mg/kg/day; type: functional; outline: as §3

SMILES	MIC (Sporothrix schenckii) [µg/mL]	MIC (Trichophyton benhamiae) [µg/mL]	MIC (Microsporum canis) [µg/mL]	MIC (Epidermophyton floccosum) [µg/mL]	MIC (Candida parapsilosis) [µg/mL]	MIC (Candida albicans) [µg/mL]	MIC (Aspergillus fumigatus) [µg/mL]	Activity (Cavia porcellus [1]) [%]	Activity (Cavia porcellus [2]) [%]	Activity (Cavia porcellus [3]) [%]	Activity (Cavia porcellus [4]) [%]	Activity (Cavia porcellus [5]) [%]	Activity (Cavia porcellus [6]) [%]	Activity (Cavia porcellus [7]) [%]	Activity (Cavia porcellus [8]) [%]
CN(C/C=C/c1ccccc1)Cc1cccc2ccccc12 [NAFTIFINE]	1.6 (≈ 5.57 µM)	0.05 (≈ 0.174 µM)	0.1 (≈ 0.348 µM)	0.2 (≈ 0.696 µM)	1.6 (≈ 5.57 µM)			35	65						
CN(C/C=C/C#CC(C)(C)C)Cc1cccc2ccccc12 [TERBINAFINE]	0.4 (≈ 1.37 µM)	0.006 (≈ 0.0206 µM)	0.006 (≈ 0.0206 µM)	0.006 (≈ 0.0206 µM)	0.4 (≈ 1.37 µM)	25 (≈ 85.8 µM)	0.8 (≈ 2.75 µM)					100	98		
CCCCC#CC#CCN(C)Cc1cccc2ccccc12	100 (≈ 346 µM)	0.2 (≈ 0.691 µM)	0.8 (≈ 2.76 µM)	3.1 (≈ 10.7 µM)	100 (≈ 346 µM)										

More lines, main results first:

MIC (Sporothrix schenckii) [µg/mL]	MIC (Trichophyton benhamiae) [µg/mL]	MIC (Microsporum canis) [µg/mL]	MIC (Epidermophyton floccosum) [µg/mL]	MIC (Candida parapsilosis) [µg/mL]	MIC (Candida albicans) [µg/mL]	MIC (Aspergillus fumigatus) [µg/mL]	SMILES	Activity (Cavia porcellus [1]) [%]	Activity (Cavia porcellus [2]) [%]	Activity (Cavia porcellus [3]) [%]	Activity (Cavia porcellus [4]) [%]	Activity (Cavia porcellus [5]) [%]	Activity (Cavia porcellus [6]) [%]	Activity (Cavia porcellus [7]) [%]	Activity (Cavia porcellus [8]) [%]
50 (≈ 172 µM)	0.2 (≈ 0.686 µM)	0.2 (≈ 0.686 µM)	100 (≈ 343 µM)	100 (≈ 343 µM)			CCCCC#C/C=C\CN(C)Cc1cccc2ccccc12								
3.1 (≈ 10.6 µM)	0.05 (≈ 0.17 µM)	0.1 (≈ 0.341 µM)	0.2 (≈ 0.682 µM)	1.6 (≈ 5.45 µM)			CCCC/C=C/C=C/CN(C)Cc1cccc2ccccc12	40	69	43					
0.8 (≈ 2.75 µM)	0.01 (≈ 0.0343 µM)	0.006 (≈ 0.0206 µM)	0.006 (≈ 0.0206 µM)	0.4 (≈ 1.37 µM)	100 (≈ 343 µM)	100 (≈ 343 µM)	CCC(C)C#C/C=C/CN(C)Cc1cccc2ccccc12 (configuration not stated)				23	75			
> 100	0.2 (≈ 0.686 µM)	0.2 (≈ 0.686 µM)	1.6 (≈ 5.49 µM)	> 100			CCCC/C=C/C#CCN(C)Cc1cccc2ccccc12								
1.6 (≈ 5.49 µM)	0.01 (≈ 0.0343 µM)	0.01 (≈ 0.0343 µM)	0.01 (≈ 0.0343 µM)	0.4 (≈ 1.37 µM)	100 (≈ 343 µM)	100 (≈ 343 µM)	CCCCC#C/C=C/CN(C)Cc1cccc2ccccc12	83	100	100		15	0	83	100
